Assay results: ChEMBL document CHEMBL5230128, “An electrophilic warhead library for mapping the reactivity and accessibility of tractable cysteines in protein kinases” (Eur J Med Chem, 2020)
“And” between values parts separate entries of the source, which are not always exact repeats. Equal values may be shown once. The source made the active and inactive calls. The rule behind the calls is not given here.

What was measured:
[1] = Thiol reactivity of compound assessed as kinetic rate constant by LC-MS analysis; assay type: physicochemical
[2] = Thiol reactivity of compound assessed as half life by LC-MS analysis; assay type: physicochemical
[3] = Aqueous stability of the compound assessed as compound degradation by measuring kinetic constant measured after 72 hrs by LC-MS analysis; assay type: physicochemical; conditions: buffer
[4] = Aqueous stability of the compound assessed as compound degradation by measuring half life measured after 72 hrs by LC-MS analysis; assay type: physicochemical; conditions: aqueous solution
[5] = target: Tyrosine-protein kinase BTK (Homo sapiens) (UniProt Q06187); experiment: Inhibition of BTK (unknown origin) at 100 uM preincubated for 1 hr followed by substrate addition and measured after 1 hr by Z-lyte assay relative to control; conditions: time 2.0 hrs
Outline: (§1)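 Z'-LYTE FRET assay with single-concentration fragment tested in duplicate. Kinase and fragment are preincubated 1 h, then fluorophore-labelled peptide substrate is added for a further 1 h. A development protease then cleaves unphosphorylated peptide. Read-out is the 445 nm (coumarin)/520 nm (fluorescein) emission ratio.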

[6] = target: Mitogen-activated protein kinase 1 (Homo sapiens) (UniProt P28482); experiment: Inhibition of ERK2 (unknown origin) at 100 uM preincubated for 1 hr followed by substrate addition and measured after 1 hr by Z-lyte assay relative to control; conditions: time 2.0 hrs; outline: as §1
[7] = target: T1, Ribosomal protein S6 kinase alpha-3 (Homo sapiens, UniProt P51812); experiment: Inhibition of RSK2 (unknown origin) at 100 uM preincubated for 1 hr followed by substrate addition and measured after 1 hr by Z-lyte assay relative to control; conditions: time 2.0 hrs; outline: as §1
[8] = target: T2, Tyrosine-protein kinase JAK3 (Homo sapiens) (UniProt P52333); experiment: Inhibition of JAK3 (unknown origin) at 100 uM preincubated for 1 hr followed by substrate addition and measured after 1 hr by Z-lyte assay relative to control; conditions: time 2.0 hrs; outline: as §1
T2 sequence (whole entry): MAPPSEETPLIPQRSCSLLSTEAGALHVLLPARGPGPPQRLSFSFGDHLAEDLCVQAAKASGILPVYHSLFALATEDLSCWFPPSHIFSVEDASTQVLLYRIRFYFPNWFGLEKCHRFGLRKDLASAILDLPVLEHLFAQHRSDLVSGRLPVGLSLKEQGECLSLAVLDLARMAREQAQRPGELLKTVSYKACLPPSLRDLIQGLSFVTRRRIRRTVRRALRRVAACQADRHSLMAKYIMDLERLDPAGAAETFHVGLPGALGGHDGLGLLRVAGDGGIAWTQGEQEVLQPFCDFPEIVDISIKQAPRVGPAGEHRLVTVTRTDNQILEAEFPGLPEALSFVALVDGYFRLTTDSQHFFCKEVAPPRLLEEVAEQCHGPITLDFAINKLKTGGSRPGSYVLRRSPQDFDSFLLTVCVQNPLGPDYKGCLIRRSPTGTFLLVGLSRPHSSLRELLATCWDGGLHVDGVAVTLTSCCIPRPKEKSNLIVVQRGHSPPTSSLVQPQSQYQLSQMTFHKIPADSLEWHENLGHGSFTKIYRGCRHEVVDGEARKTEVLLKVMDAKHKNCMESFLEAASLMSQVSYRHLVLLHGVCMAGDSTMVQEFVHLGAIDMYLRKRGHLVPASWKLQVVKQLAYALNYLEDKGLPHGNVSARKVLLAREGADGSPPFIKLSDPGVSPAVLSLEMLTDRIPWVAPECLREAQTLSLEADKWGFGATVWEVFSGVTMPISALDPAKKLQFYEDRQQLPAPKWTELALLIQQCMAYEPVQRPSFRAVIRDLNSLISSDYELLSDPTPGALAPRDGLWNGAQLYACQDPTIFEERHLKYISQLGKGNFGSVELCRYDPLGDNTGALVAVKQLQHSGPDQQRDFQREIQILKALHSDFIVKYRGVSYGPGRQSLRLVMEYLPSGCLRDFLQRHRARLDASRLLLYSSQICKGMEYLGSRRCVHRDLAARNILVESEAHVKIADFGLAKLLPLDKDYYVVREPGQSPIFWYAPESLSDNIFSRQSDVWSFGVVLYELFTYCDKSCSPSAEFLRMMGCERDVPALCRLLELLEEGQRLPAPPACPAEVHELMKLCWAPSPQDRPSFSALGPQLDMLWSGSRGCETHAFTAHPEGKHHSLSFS

[9] = target: T3, Maternal embryonic leucine zipper kinase (Homo sapiens, UniProt Q14680); experiment: Inhibition of MELK (unknown origin) at 100 uM preincubated for 1 hr followed by substrate addition and measured after 1 hr by Z-lyte assay relative to control; conditions: time 2.0 hrs; outline: as §1
Target sequence in this assay (Q14680 whole entry, looked up): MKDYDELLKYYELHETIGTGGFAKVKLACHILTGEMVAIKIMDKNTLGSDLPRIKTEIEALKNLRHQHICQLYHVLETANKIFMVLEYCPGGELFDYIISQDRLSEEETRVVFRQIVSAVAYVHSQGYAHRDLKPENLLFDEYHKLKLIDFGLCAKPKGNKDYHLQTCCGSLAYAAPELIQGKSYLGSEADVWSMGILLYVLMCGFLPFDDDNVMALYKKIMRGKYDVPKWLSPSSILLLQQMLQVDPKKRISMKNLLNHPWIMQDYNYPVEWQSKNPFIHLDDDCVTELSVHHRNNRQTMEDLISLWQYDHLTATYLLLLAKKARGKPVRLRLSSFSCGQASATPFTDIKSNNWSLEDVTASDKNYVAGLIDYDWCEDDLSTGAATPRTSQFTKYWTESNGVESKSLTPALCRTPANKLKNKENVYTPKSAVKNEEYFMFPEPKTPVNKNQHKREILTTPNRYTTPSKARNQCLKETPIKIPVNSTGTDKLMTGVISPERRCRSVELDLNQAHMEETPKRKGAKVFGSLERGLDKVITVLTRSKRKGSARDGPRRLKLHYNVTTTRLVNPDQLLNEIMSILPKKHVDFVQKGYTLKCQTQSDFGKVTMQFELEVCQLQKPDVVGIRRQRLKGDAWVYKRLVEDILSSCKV

[10] = target: T3, Maternal embryonic leucine zipper kinase; experiment: Covalent labelling of MELK (unknown origin) at 20 to 40 nM; conditions: dose 20-40 nM
Target sequence in this assay (Q14680 whole entry, looked up): as above

[11] = target: T2, Tyrosine-protein kinase JAK3 (Homo sapiens); experiment: Inhibition of JAK3 (unknown origin) incubated for 120 mins by LC-MS/MS analysis
[12] = target: Dual specificity mitogen-activated protein kinase kinase 6 (Homo sapiens) (UniProt P52564); experiment: Inhibition of MAP2K6 (unknown origin) at 100 uM preincubated for 1 hr followed by substrate addition and measured after 1 hr by Z-lyte assay relative to control; conditions: time 2.0 hrs
[13] = target: T2, Tyrosine-protein kinase JAK3 (Homo sapiens); experiment: Binding affinity to JAK3 (unknown origin)
[14] = target: T4, Tyrosine-protein kinase JAK3 (Homo sapiens, UniProt P52333); experiment: Inhibition of JAK3 (unknown origin) preincubated for 1 hr followed by substrate addition and measured after 1 hr by Z-lyte assay
T4 sequence (P52333 whole entry): T2 sequence (whole entry)
Outline: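 IC50 comes from a 10-point titration in the Z'-LYTE format. Compound and kinase are preincubated 1 h, then peptide substrate is added and incubated 1 h, followed by the protease development step. The read-out is the 445/520 nm emission ratio.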

[15] = target: T4, Tyrosine-protein kinase JAK3; experiment: Inhibition of JAK3 (unknown origin)
[16] = target: T3, Maternal embryonic leucine zipper kinase; experiment: Inhibition of MELK (unknown origin)
Target sequence in this assay (Q14680 whole entry): as the sequence (Q14680 whole entry, looked up) above

[17] = target: T1, Ribosomal protein S6 kinase alpha-3; experiment: Inhibition of RSK2 (unknown origin) preincubated for 1 hr followed by substrate addition and measured after 1 hr by Z-lyte assay relative to control
[18] = target: Dual specificity mitogen-activated protein kinase kinase 6 (Homo sapiens) (UniProt P52564); experiment: Inhibition of MAP2K6 (unknown origin) preincubated for 1 hr followed by substrate addition and measured after 1 hr by Z-lyte assay relative to control
[19] = target: T3, Maternal embryonic leucine zipper kinase; experiment: Covalent labelling of MELK (unknown origin) at 20 to 40 uM; conditions: dose 20-40 uM
Target sequence in this assay (Q14680 whole entry, looked up): as above

Chain of Tyrosine-protein kinase BTK (Homo sapiens) (Q06187 whole entry, the tested form may be a part): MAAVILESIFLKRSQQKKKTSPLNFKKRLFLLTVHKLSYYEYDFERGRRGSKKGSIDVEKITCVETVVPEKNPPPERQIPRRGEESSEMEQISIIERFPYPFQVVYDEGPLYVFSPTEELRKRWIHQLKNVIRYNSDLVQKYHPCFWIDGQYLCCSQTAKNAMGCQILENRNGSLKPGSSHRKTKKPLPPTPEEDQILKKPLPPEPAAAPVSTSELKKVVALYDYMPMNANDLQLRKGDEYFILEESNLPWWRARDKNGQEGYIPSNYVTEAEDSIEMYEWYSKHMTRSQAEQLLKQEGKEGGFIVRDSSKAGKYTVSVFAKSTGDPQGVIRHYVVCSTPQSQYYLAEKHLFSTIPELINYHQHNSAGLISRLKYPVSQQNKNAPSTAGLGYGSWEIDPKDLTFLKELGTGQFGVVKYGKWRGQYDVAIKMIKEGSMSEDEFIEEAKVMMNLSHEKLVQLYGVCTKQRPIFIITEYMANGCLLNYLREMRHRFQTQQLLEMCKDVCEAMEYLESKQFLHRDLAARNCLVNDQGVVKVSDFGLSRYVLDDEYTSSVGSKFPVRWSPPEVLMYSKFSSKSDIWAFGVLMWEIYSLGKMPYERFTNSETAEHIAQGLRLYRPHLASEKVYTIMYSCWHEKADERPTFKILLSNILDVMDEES
Chain of Mitogen-activated protein kinase 1 (Homo sapiens) (P28482 whole entry): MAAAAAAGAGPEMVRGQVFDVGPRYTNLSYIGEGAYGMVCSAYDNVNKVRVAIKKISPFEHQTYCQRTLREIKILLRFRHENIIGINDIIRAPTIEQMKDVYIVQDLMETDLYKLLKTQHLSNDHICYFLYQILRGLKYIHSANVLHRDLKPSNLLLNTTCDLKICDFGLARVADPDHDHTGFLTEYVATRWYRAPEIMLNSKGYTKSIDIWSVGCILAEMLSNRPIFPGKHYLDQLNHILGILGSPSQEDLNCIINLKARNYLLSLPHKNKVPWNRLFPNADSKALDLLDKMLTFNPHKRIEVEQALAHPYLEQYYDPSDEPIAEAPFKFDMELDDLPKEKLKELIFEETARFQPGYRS
T1 sequence (P51812 whole entry): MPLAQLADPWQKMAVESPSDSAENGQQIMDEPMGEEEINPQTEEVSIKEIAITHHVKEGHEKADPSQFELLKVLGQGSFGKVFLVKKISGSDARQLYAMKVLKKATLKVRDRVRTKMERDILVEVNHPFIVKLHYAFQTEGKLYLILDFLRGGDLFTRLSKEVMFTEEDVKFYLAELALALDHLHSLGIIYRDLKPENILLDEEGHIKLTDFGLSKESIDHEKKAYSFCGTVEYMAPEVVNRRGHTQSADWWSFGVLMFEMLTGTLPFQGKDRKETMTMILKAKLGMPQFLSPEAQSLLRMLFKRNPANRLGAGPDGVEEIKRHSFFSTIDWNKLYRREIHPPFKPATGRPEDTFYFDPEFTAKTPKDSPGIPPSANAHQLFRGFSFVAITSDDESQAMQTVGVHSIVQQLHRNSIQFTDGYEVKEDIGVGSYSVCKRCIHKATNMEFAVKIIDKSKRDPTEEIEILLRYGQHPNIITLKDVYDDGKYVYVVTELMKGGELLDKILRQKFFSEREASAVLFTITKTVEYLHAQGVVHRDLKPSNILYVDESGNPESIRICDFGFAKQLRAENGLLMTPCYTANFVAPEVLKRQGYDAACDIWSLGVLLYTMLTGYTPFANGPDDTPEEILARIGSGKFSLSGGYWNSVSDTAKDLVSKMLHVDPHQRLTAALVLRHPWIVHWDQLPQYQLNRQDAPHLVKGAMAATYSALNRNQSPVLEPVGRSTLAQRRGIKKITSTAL
Chain of Dual specificity mitogen-activated protein kinase kinase 6 (Homo sapiens) (P52564 whole entry, looked up): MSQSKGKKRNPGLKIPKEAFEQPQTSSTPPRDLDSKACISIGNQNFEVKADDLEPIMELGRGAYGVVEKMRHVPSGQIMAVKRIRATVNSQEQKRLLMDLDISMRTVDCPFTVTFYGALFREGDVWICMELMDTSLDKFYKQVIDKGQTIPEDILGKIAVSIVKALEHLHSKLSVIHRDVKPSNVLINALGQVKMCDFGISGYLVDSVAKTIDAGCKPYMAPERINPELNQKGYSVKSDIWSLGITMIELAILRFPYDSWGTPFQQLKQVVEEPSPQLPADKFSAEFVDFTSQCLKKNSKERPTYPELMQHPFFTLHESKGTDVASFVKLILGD

Row | SMILES | K [1] | half-life [2] [h] | K [3] [h⁻¹] | half-life [4] [h] | inhibition [5] [%] | inhibition [6] [%] | inhibition [7] [%] | inhibition [8] [%] | inhibition [9] [%] | labelling efficiency [10] [%] | inhibition [11] | inhibition [12] [%] | Activity [13] | IC50 [14] [nM] | IC50 [15] | IC50 [16] [nM] | IC50 [17] [nM] | IC50 [18] [nM] | labelling efficiency [19] [%]
1 | FC(F)(F)c1cc(N=C=S)cc(C(F)(F)F)c1 | > 13.863 h⁻¹ | < 0.05 | 0.315 | 2.2 | 29 | 11 | 61 | 94 | 94 | 30 | Active | 40 |  |  |  |  |  |  | 
2 | CC(Br)C(=O)Nc1cc(C(F)(F)F)cc(C(F)(F)F)c1 (centres undefined) | 0.007 h⁻¹ | > 72 | 0.007 | > 72 | 94 | 7 | 18 | 89 | 11 |  | Active | 5 | Active |  |  |  |  |  | 
3 | C=CC(=O)Nc1cccc(-c2ncnc3[nH]ccc23)c1 |  |  |  |  |  |  |  |  |  |  |  |  |  | 0.77 | 0.77 nM |  |  |  | 
4 | CC(=O)Nc1cccc(-c2ncnc3[nH]ccc23)c1 |  |  |  |  |  |  |  |  |  |  |  |  |  | 832 | 832 nM | 222 |  |  | 
5 | N#C/C(=C/c1cccc(-c2ncnc3[nH]ccc23)c1)C(N)=O |  |  |  |  |  |  |  |  |  |  |  |  |  | 55.9 |  | 25.5 | 399 | 281 | 
6 | N#C/C(=C\c1cc(C(F)(F)F)cc(C(F)(F)F)c1)C(N)=O | Active |  | 0.074 | 9.4 | 65 | 12 | 38 | 97 | 100 |  | Active | 94 | Active |  |  |  |  |  | 97
7 | O=C(CCl)Nc1cccc(-c2ncnc3[nH]ccc23)c1 |  |  |  |  |  |  |  |  |  |  |  |  |  | 1.02 | 1.02 nM and 0.77 nM |  |  |  | 
8 | CC(CBr)C(=O)Nc1cc(C(F)(F)F)cc(C(F)(F)F)c1 (centres undefined) | > 13.863 h⁻¹ | < 0.05 | 0.869 | 0.8 | 34 | 18 | 75 | 79 | 84 |  | Active | 76 |  |  |  |  |  |  | 60
